From ChEMBL document CHEMBL4616671, “Identification of N-Phenyl-7H-pyrrolo[2,3-d]pyrimidin-4-amine Derivatives as Novel, Potent, and Selective NF-κB Inducing Kinase (NIK) Inhibitors for the Treatment of Psoriasis” (J Med Chem, 2020)
Calls of active or inactive are those of the source. The rule behind the calls is not given here.

Tests used:
[1] = molecular target: Mitogen-activated protein kinase kinase kinase 14 (Mus musculus) (UniProt Q9WUL6); assay: In vivo inhibition of NIK in C57 mouse model of IMQ-induced psoriasis assessed as reduction in NF-kappaB signalling in back skin by measuring decrease in mRNA IL-10 level at 60 to 120 mg/kg, po administered starting from day 3 post IMQ-challenge and measured 2 days post-last dose of IMQ by qPCR analysis; format: functional, organism-based
Procedure, shortened: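 IMQ psoriasis model: 5% imiquimod cream applied to C57 mouse back skin once daily for seven days; oral dosing 60 or 120 mg/kg once daily from day 3, n = 6 per group. Back-skin mRNA measured by qPCR.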

[2] = Intrinsic clearance in dog liver microsomes assessed as per mg of protein incubated for 10 mins followed by potassium phosphate buffer addition and measured after 5 to 60 mins by LC-MS/MS analysis; format: ADME, Canis lupus familiaris, Microsome; details: read-out: CLH
Procedure, shortened: (§1)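 Rat, dog, monkey or human liver microsomes pre-incubated with compound at 37 °C for 10 min; reaction started after pre-warming and stopped at 5, 15, 30, 60 min with chilled quench containing tolbutamide and labetalol. No-cofactor control in 100 mM potassium phosphate for 60 min. LC-MS/MS analysis; first-order fit: k = −slope, T1/2 = 0.693/k, CLint = k/microsomal protein concentration.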

[3] = AUC (0 to infinity) in Sprague-Dawley rat at 10 mg/kg, po administered via gavage by LC-MS/MS analysis; format: ADME, organism-based; set-up: dose 10 mg/kg, time infinity, route oral; details: in vivo
Procedure, shortened: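 Single oral gavage in SD rats, 3 per group, as a suspension in saline with 0.5% CMC-Na and 0.2% Tween 80, 1 mg/mL. Plasma protein-precipitated with ACN containing internal standards, then LC-MS/MS. AUC0-∞ by linear trapezoidal rule, noncompartmental analysis. Mean ± SD of three rats.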

[4] = organism: Homo sapiens; assay: Selectivity ratio of IC50 for human TRKC to IC50 for human NIK
[5] = molecular target: Aurora kinase B (Homo sapiens, UniProt Q96GD4); assay: Inhibition of human Aurora B using [H-LRRASLG] as substrate in presence of [gamma33P]ATP by hotspot assay
[6] = molecular target: Mitogen-activated protein kinase kinase kinase 14 (Mus musculus) (UniProt Q9WUL6); assay: Inhibition of NIK in mouse J774 cells assessed as reduction in LPS-induced IL6 mRNA level by SYBR green dye-based quantitative PCR analysis; format: cell-based
Procedure, shortened: (§2)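 LPS-stimulated J774 macrophages; mRNA quantified by qPCR using 4 µL cDNA plus 16 µL master mix per reaction. Mean ± SD of three biological replicates; significance by two-tailed Student's t-test against the model group.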

[7] = organism: Homo sapiens; assay: Selectivity ratio of IC50 for human Aurora B to IC50 for human NIK
[8] = Intrinsic clearance in monkey liver microsomes assessed as per mg of protein incubated for 10 mins followed by potassium phosphate buffer addition and measured after 5 to 60 mins by LC-MS/MS analysis; format: ADME, Macaca mulatta, Microsome; details: rhesus monkey, read-out: CLH; procedure, shortened: as §1
[9] = tested on: J774; assay: Antiinflammatory activity in mouse J774 cells assessed as reduction in LPS-induced IL23 mRNA level by SYBR green dye-based quantitative PCR analysis; format: functional, cell-based; procedure, shortened: as §2
[10] = molecular target: Mitogen-activated protein kinase kinase kinase 14 (Mus musculus) (UniProt Q9WUL6); assay: In vivo inhibition of NIK in po dosed C57 mouse model of IMQ-induced psoriasis assessed as reduction in P52 expression in back skin administered starting from day 3 post IMQ-challenge and measured 2 days post-last dose of IMQ by Western blot analysis; format: functional, organism-based
Procedure, shortened: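 IMQ-induced psoriasis in C57 mice, 5% cream daily for 7 days, oral dosing 60 or 120 mg/kg from day 3. Back-skin protein extracts probed by western blot for p100 and p52; band optical density normalized to GAPDH.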

[11] = tested on: Mus musculus; assay: Suppression of IMQ-induced psoriasis in ig dosed C57 mouse assessed as reduction in serum IL-17A level administered once daily starting from day 3 post IMQ-challenge and measured 2 days post-last dose of IMQ by ELISA; format: functional, organism-based
Procedure, shortened: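 IMQ-induced C57 mice (5% cream 7 days; 60 or 120 mg/kg i.g. daily from day 3). Blood collected at end of dosing, held 12 h at 4 °C, centrifuged; serum IL-17A by ELISA. Mean ± SEM.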

[12] = Cmax in Sprague-Dawley rat at 10 mg/kg, po administered via gavage measured at 0.833 hrs by LC-MS/MS analysis; format: ADME, organism-based; set-up: dose 10 mg/kg, route oral; details: in vivo
[13] = tested on: Mus musculus; assay: Suppression of IMQ-induced psoriasis in C57 mouse assessed as reduction in spleen index at 60 mg/kg, ig administered once daily starting from day 3 post IMQ-challenge and measured 2 days post-last dose of IMQ; format: functional, organism-based
Procedure, shortened: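 IMQ-induced C57 mice (5% cream daily 7 days; i.g. daily from day 3 at the stated dose, n = 6). Spleen weighed per mouse at end of study.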

[14] = organism: Homo sapiens; assay: Selectivity ratio of IC50 for human ACK1 to IC50 for human NIK
[15] = tested on: Mus musculus; assay: Protection against IMQ-induced dermatitis in C57 mouse model of psoriasis assessed as reduction in skin swelling at 60 to 120 mg/kg, ig administered once daily starting from day 3 post IMQ-challenge and measured 2 days post-last dose of IMQ; format: functional, organism-based
Procedure, shortened: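 C57 mice given 5% imiquimod cream on the back once daily for 7 days; intragastric dosing 60 or 120 mg/kg once daily from day 3 to end, n = 6 per group. Dorsal skin phenotype assessed by imaging.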

Mitogen-activated protein kinase kinase kinase 14 (Mus musculus), sequence (Q9WUL6 whole entry): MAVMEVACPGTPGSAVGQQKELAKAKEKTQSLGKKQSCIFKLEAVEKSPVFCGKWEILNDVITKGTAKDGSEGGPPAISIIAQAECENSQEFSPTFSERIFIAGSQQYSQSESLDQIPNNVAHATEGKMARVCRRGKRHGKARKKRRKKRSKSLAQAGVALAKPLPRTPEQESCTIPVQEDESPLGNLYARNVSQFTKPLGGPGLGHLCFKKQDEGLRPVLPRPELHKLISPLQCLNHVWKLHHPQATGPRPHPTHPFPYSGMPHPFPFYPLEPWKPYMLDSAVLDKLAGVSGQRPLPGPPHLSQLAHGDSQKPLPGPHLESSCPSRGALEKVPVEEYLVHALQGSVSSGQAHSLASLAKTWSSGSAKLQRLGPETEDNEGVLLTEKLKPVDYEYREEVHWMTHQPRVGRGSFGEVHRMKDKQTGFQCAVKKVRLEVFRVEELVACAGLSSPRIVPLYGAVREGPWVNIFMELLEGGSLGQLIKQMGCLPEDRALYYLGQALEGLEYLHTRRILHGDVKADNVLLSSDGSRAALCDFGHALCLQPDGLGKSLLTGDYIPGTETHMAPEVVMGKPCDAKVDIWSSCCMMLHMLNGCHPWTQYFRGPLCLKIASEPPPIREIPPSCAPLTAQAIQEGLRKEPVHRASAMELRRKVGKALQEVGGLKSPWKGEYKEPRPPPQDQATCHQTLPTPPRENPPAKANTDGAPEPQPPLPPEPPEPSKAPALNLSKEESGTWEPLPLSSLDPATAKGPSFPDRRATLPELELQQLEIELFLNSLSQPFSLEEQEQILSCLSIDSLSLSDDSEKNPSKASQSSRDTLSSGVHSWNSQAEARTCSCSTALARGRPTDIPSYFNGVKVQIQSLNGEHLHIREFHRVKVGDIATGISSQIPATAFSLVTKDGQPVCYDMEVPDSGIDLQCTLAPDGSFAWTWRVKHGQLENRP
Aurora kinase B, sequence (Q96GD4 whole entry): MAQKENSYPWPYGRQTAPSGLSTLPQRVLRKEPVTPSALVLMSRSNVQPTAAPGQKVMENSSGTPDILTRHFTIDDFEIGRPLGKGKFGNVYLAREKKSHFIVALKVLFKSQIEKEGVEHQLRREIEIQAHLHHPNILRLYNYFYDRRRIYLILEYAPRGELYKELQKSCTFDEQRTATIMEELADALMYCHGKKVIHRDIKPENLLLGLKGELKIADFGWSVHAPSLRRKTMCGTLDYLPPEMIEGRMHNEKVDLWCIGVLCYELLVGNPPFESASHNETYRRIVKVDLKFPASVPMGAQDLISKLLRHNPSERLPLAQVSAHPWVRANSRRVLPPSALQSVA

- inhibition [1]: Active
- microsomal CLint [2]: 43.3 µL/min/mg
- AUC(0-inf) [3]: 2680 ng·h/mL
- Ratio IC50 [4]: 4 to 20
- IC50 [5]: 0.0432 µM
- inhibition [6]: Active
- Ratio IC50 [7]: 4 to 20
- microsomal CLint [8]: 76.8 µL/min/mg
- inhibition [10]: Dose-dependent effect
- Cmax [12]: 772 ng/mL
- Ratio IC50 [14]: 4 to 20
SMILES: CC(O)(C#Cc1ccc(N2CCOCC2)c(Nc2ncnc3[nH]ccc23)c1)c1nccs1 (racemic)
- Activity [9]: Active
- inhibition [11]: Dose-dependent effect
- inhibition [13]: Active
- Activity [15]: Active
